Bioassay records deposited in PubChem BioAssay by several laboratories.
Only some compounds are listed: those with a hit (about 2.3% of all), similar ones and a draw of the others.
CHT PAM – CHT positive allosteric modulators, primary screen, cell-based, membrane potential dye, choline EC20; High affinity choline transporter 1 (Homo sapiens), Q9GZV3; CHT-expressing cells; hits give high values; LV-AA mutant CHT in HEK293 cells; B-score at 10 µM; 0.49% of 310,000 active;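 active = initial fluorescence not abnormally high and integrated response B-score, plate-corrected, over 3 SD above library mean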
DSG3 Ab inh – inhibitors of pemphigus antibody binding to DSG3, primary screen, biochemical, bead-based, flow cytometry, scFv-GFP; Desmoglein-3 (Homo sapiens), P32926; DSG3-coupled beads, scFv-anti-DSG3-GFP binding; hits give low values; binding (percent of control), % at 10 µM; 0.48% of 310,000 active; AID 588358, 2011;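 active = binding more than 3 SD below its plate's average and above zero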;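 also: hits lower antibody fragment binding to DSG3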
p-CIP stab down – p/CIP-EGFP fusion destabilizers, primary screen, fluorescence, F442A cells; Q05BA5; 16 h; decrease of EGFP signal, % at 10 µM; 0.01% of 290,000 active; AID 1984, 2009;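 active = EGFP signal decrease of at least 30% at 10 µM or well 3 SD below plate mean, unless failing retest; inactive = the rest, including hits failing retest or dose response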
GPR7 antagonist – GPR7 receptor antagonists, primary screen, cell-based, fluorescence, single concentration; Neuropeptides B/W receptor type 1 (Homo sapiens), P48145; GPR7-expressing cells, fluorescence antagonist assay; inhibition, % at 4.4 µM; 1.1% of 290,000 active; AID 1861, 2009; in the data active = inhibition above about 16%, passing the limit was not always enough;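 also: cells stimulated with the agonist NPW; 0% = agonist with vehicle and 100% = vehicle without agonist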
CHT block – inhibitors of human choline transporter CHT; B-score at 10 µM; 0.86% of 310,000 active; High affinity choline transporter 1 (Homo sapiens), Q9GZV3; CHT-expressing cells, membrane potential dye, choline response; hits give low values;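 active = B-score over 3 SD under the library average, and starting fluorescence ratio not unusually high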;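 also: choline stimulus applied at its EC90 after an EC20 pre-addition; B-score computed on integrated fluorescence ratio after choline addition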
T cell modulator – modulators of CD8 T cell-vesicle binding, primary screen, mouse 2C CD8+ T cells, flow cytometry | 2C CD8+ T cell-vesicle binding; hits give low values | response (vesicle binding), % at 7 µM | 0.068% of 330,000 active;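 active = response, share of CD8 T cells binding vesicles, and their 90th percentile fluorescence all below set limits, cut at about 80% in these data, passing the limit was not always enough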;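 also: values below 100% mean blocked vesicle binding to the CD8+ T cells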
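material = purified 2C TCR transgenic mouse naive CD8+ T cells | controls = Unloaded micro-vesicles (low), QL9 vesicles with 0.7% DMSO (high) | detection = cytometric PE anti-B7-1 and Alexa647 anti-CD8 signals after 1% paraformaldehyde fixation | incubation = binding step 1.5 h, 37 °C, antibody labelling 20 min, ice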
Starred values were filed as active, the others as inactive.

Screening O=C(Nc1ccc2c(c1)CN(C(=O)Nc1ccc(F)cc1)CC2)c1ccccn1 returned DSG3 Ab inh 98.
For COc1ccc(CN(CCCn2cnc3c(OC)ncnc32)CCCn2cnc3c(OC)ncnc32)cc1 the results were DSG3 Ab inh 99.
`Cc1cc(C(=O)OCC(=O)NCc2ccco2)c(C)n1-c1ccc(F)cc1` gave CHT PAM inactive, DSG3 Ab inh 110, p-CIP stab down 2, GPR7 antagonist 14, CHT block -6.3* and T cell modulator 205.
`Cc1ccc(S(=O)(=O)N2C[C@@H]3[C@H]4CC[C@H](C4)[C@@H]3[C@@H](C)[C@H]2c2ccco2)cc1` gave DSG3 Ab inh 96.
Screening CC(C)(C)c1ccc(C(=O)NC(=S)NNC(=O)COc2ccccc2)cc1 returned CHT PAM inactive, DSG3 Ab inh 100, p-CIP stab down -14, GPR7 antagonist -20, CHT block -5.1* and T cell modulator 164.
For CCOC(=O)C1=C(O)/C(=C/c2ccc(-c3ccccc3C(=O)O)o2)SC1=Nc1ccc(C)cc1 the results were DSG3 Ab inh 71*.
`O=C(CCCN1C(=O)c2cccc3cccc(c23)C1=O)N1CCN(c2ccccc2)CC1` gave CHT PAM inactive, DSG3 Ab inh 47*, p-CIP stab down -5, GPR7 antagonist -5, CHT block inactive and T cell modulator 118.
Screening N#CC(c1ccc(N)cc1)C(CC(=O)c1ccccc1)c1ccccc1 (centres undefined) returned DSG3 Ab inh 100.
CC(Oc1ccccc1F)C(=O)NNC(=O)Cc1ccc(S(=O)(=O)N2CCOCC2)s1 (centres undefined) was read as DSG3 Ab inh 96.
Cc1cc(-c2ccc(Cl)cc2)n2ncnc2n1 was read as CHT PAM inactive, DSG3 Ab inh 110, p-CIP stab down -14, GPR7 antagonist -10, CHT block inactive and T cell modulator 268.
Screening CCOc1ccccc1NC(=O)c1ccc2c(O)c(S(=O)(=O)c3ccccc3)c(=O)[nH]c2c1 returned DSG3 Ab inh 99.
`COc1ccc(OC)c(CCNC(=O)CCC(=O)N2CCOc3ccc(C)cc32)c1` gave CHT PAM inactive, DSG3 Ab inh 68*, p-CIP stab down -15, GPR7 antagonist 7, CHT block inactive and T cell modulator 769.
`CCOC(=O)/C(=C\c1cccnc1)C(=O)c1cc(C(C)=O)c(Nc2ccccc2)s1` gave CHT PAM inactive, DSG3 Ab inh 97, p-CIP stab down -3, GPR7 antagonist 30*, CHT block inactive and T cell modulator 398.
For COc1ccc(NC(=O)/C(Cl)=C(/Cl)S(=O)Cc2ccccc2)cn1 (centres undefined) the results were CHT PAM inactive, DSG3 Ab inh 98, p-CIP stab down -14, GPR7 antagonist 40*, CHT block inactive and T cell modulator 243.
Nc1nc(=S)ss1 was read as DSG3 Ab inh 115.
For Cc1ccc(S(=O)(=O)Nc2ccc(NC(=O)c3c(F)c(F)c(F)c(F)c3F)cc2)cc1 the results were CHT PAM inactive, DSG3 Ab inh 101, p-CIP stab down -7, GPR7 antagonist 78*, CHT block inactive and T cell modulator 242.
O=C1NC(=S)S/C1=C\c1cccc([N+](=O)[O-])c1 was read as DSG3 Ab inh 118.
